Source: PubChem
SMARCA2 act – activators of SMARCA2 function; MG213 cells, MMTV-luciferase reporter, dexamethasone, overnight; activation, % at 9.1 µM; hit rate 1% among 370,000; in the data active = activation above about 7.8%;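 also: 0% = vehicle wells and 100% = reference activator wells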
TbMetRS inhib – blocks T. brucei methionyl-tRNA synthetase activity. purified T. brucei MetRS, ATP depletion, Kinase-Glo luminescence. hit rate 0.4% among 360,000. inhibition, % at 11.9 µM;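 active = inhibition above a per-plate cutoff of the control wells' mean inhibition plus 3 SD, cut at about 5.5% in these data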;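 also: 0% = DMSO wells median and 100% = median of wells with control inhibitor compound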
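Measured by: Kinase-Glo luciferase luminescence reporting remaining unconsumed ATP. Material: purified T. brucei MetRS enzyme. Doses: 11.9 µM compound single dose, 0.9% DMSO. Medium: HEPES buffer containing pyrophosphatase, BSA, spermine, DTT. Times: 15 min preincubation, 2 h reaction, all 25 °C. Reagent: methionine, ATP and bulk E. coli tRNA.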
TAG inh – triacylglycerol accumulation inhibition; H9c2 cells, Nile Red lipid (TAG) fluorescence; cells loaded with 200 µM oleic acid; inhibition, % at 12.5 µM; hit rate 0.66% among 230,000; AID 651582;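 active = pattern-corrected inhibition of lipid staining of at least 50% with the nuclear-stain viability signal not falling by more than 50%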;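 also: 0% = DMSO wells and 100% = triacsin C control wells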
Efflux pump inh – blocks antifungal efflux pumps in multiplex yeast assay | hit rate 0.44% among 330,000 | inhibition, % at 10 µM | S. cerevisiae Candida pump triplex, Nile Red efflux;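 active = plate passing quality check with inhibition over a set limit, or well fluorescence over plate mean plus 4 SD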;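 also: Nile Red retained in pooled yeast measured as flow cytometry median fluorescence; 0% = buffer negative control and 100% = Enniatin B positive control; higher means more Nile Red kept so more efflux inhibition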
AHR act – human AHR activation | activation, % at 5 µM | AHR-responsive luciferase reporter cells, luminescence | AID 2796 | hit rate 2.5% among 320,000; in the data active = activation above about 47%;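 also: 0% = vehicle wells and 100% = reference agonist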
Target sequence (P35869 whole entry, looked up): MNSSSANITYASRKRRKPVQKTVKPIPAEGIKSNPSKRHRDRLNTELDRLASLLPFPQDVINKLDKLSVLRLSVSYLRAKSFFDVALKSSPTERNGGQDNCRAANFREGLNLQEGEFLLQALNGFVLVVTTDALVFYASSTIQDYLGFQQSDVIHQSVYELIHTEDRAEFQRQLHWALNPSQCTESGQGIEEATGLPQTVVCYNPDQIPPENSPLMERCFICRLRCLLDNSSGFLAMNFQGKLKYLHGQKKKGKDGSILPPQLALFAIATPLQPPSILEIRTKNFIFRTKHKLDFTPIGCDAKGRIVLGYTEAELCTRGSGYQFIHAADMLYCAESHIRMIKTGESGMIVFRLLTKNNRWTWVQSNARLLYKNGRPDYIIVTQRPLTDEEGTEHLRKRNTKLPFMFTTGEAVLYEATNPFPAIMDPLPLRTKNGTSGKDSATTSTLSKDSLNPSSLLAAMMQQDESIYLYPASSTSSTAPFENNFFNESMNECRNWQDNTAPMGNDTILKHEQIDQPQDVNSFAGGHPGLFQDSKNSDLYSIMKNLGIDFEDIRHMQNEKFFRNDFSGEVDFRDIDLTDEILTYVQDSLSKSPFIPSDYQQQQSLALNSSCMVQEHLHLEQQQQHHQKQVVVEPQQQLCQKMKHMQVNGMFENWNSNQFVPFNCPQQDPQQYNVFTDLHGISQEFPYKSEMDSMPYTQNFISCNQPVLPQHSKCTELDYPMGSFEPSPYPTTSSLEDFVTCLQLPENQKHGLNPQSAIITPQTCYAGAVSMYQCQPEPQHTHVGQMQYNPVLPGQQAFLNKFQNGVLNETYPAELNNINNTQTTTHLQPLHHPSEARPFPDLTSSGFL
An asterisk follows results filed as active; . = not tested or not shown. Only some compounds are listed: those with a hit (about 4.1% of all), similar ones and a draw of the others.

SMILES | SMARCA2 act | TbMetRS inhib | TAG inh | Efflux pump inh | AHR act
O=C(CSCc1nc2ccccc2[nH]1)Nc1ccc2ccccc2c1 | -4.5 | 0.6 | . | -0.3 | 60.4*
C/C(=N\NC(=O)COc1ccccc1[N+](=O)[O-])c1cccs1 | 3.7 | -0.5 | 3.2 | -0.1 | 57.4*
COc1ccc(-c2csc(NNC3=NCCCCC3)n2)cc1 | 1.6 | . | . | 0.0 | 31.1
N#Cc1c(SCC(=O)Nc2ccc(Cl)cc2Cl)sc2c(O)cc(=O)[nH]c12 | 7.8* | -0.4 | . | 0.0 | 7.3
Clc1ccccc1CSc1ncn(-c2ccccc2)n1 | 5.4 | -1.3 | 3.2 | 0.1 | 67.9*
N#C/C(=C/c1ccc(-c2ccc([N+](=O)[O-])cc2)o1)C(=O)Nc1nc(-c2cccs2)cs1 | 1.3 | -0.3 | -0.5 | . | .
COc1ccccc1/C=C1\SC(=S)N(CCC(=O)NNC(=O)c2ccccc2O)C1=O | . | 1.0 | . | -0.5 | 56.4*
Cc1cc(C)c2nc(/N=C(\N)NC(=O)Nc3ccccc3)nc(C)c2c1 | 0.7 | -0.8 | . | 0.0 | 70.3*
Cc1ccc(C(=O)OCC(=O)Nc2ccc3c(c2)OCO3)o1 | -0.2 | 0.4 | -12.8 | 0.2 | 2.8
CCc1c(-c2cccc(Br)c2)ncn1CCc1ccccc1OC | -3.9 | . | . | . | .
O=C(NCCc1ccccc1)OCc1cn(-c2ccc(F)c(F)c2)nn1 | -0.1 | . | . | . | .
Cc1cccc(Nc2nc(-c3ccncc3)cs2)c1 | 0.6 | -0.2 | 129.8 | 0.0 | 54.4*
C=CCN1C(=O)[C@H](CC(=O)NCc2cccc3ccccc23)[C@@]2(C(=O)OCC)CCCC=C12 | -2.8 | . | . | . | .
O=c1cc(Nc2cccc(Br)c2)[nH]c(=O)[nH]1 | 1.6 | -0.5 | . | 0.2 | 1.5
Cc1noc(C)c1C(=O)OCC(=O)c1c[nH]c2ccccc12 | 2.8 | 0.8 | . | 0.0 | 22.2
COc1ccccc1NC(=O)c1nn(C)c(C(=O)Nc2ccccc2OC)c1[N+](=O)[O-] | -3.1 | -0.6 | . | -0.3 | 58.8*
C/C(CC(=O)Nc1cc(Cl)ccc1Cl)=N\NC(=O)c1ccccc1Br | 1.1 | 0.1 | -7.0 | -0.2 | 71.3*
CCN(Cc1cn(Cc2ccccc2)nn1)S(=O)(=O)c1ccccc1Br | -1.9 | . | . | . | .
Cc1ccc(/C=C(\C#N)c2nn(-c3ccccc3)c(N)c2C#N)cc1 | 0.2 | -0.7 | . | -0.3 | -0.4
O=C(COc1ccccc1)NNc1nc2ccccc2s1 | -6.8 | -0.9 | -2.3 | -0.1 | 50.0*
COc1cccc(NC(=O)C2CC2(c2cccc(OC)c2)c2cccc(OC)c2)c1 (stereo unspecified) | -2.0 | 0.2 | . | 0.0 | 15.5
CSc1nsc(SCC(=O)Nc2ccc(Br)cn2)n1 | 1.6 | 0.1 | 9.0 | -0.2 | 47.8*
COC1=C[C@H](C(=O)NC2CCN(Cc3ccccc3)CC2)C(C)C(c2ccccc2)CC1=O (stereo partly specified) | -2.0 | . | . | . | .
C/C(=N\Nc1ccc(Cl)cc1)c1ccccn1 | 1.7 | 0.4 | . | -0.2 | 68.2*
O=C(Nc1cccc(-c2ccc(N3CCCCC3)nn2)c1)c1ccc(Br)o1 | 7.9* | -0.3 | -1.2 | 0.1 | -8.9
SMILES | SMARCA2 act | TbMetRS inhib | TAG inh | Efflux pump inh | AHR act
O=C(NCc1ccc(F)cc1)c1noc2c1CCCCC2 | 1.0 | -0.7 | . | . | .
COc1ccc(CN2C(NC(=O)OCc3ccccc3)=NC3=CC(C)(C)n4c(=O)n(-c5ccccc5)c(=O)n4C32)c(OC)c1 (stereo unspecified) | -1.8 | . | . | . | .
C=C(C)C(O)COc1c2occc2c(OC)c2ccc(=O)oc12 (stereo unspecified) | -0.4 | 1.2 | . | 0.3 | 54.6*
CC(C)(C)C(=O)NCC12C=CC(O1)C1C(=O)N(c3ccccc3)C(=O)C12 (stereo unspecified) | -0.9 | -0.2 | . | 0.1 | 1.5
COCn1c(-c2ccc(OC)cc2)nc2ccccc21 | 0.5 | -0.6 | -7.8 | 0.3 | 55.3*
CCOc1cc(C(=O)NC2=NCCS2)cc(OCC)c1OCC | -0.6 | -0.1 | 2.4 | 0.1 | 55.3*
CC(C)n1nnnc1SCC(=O)Nc1ccc2c(c1)OCO2 | 0.6 | 0.1 | -20.5 | -0.1 | 56.0*
CCOc1ccc2nc(SC(C)C(N)=O)[nH]c2c1 (stereo unspecified) | 7.9* | 0.1 | 5.4 | -0.2 | 18.2
CCOC(=O)[C@@]12CN(C(=O)OC(C)(C)C)CC=C1N(Cc1ccc(OC)cc1)C(=O)[C@H]2CC(=O)N1CCN(C(=O)c2ccco2)CC1 | -2.7 | . | . | . | .
